Test results taken from ChEMBL document CHEMBL4414568, “Development of Novel Irreversible Pyruvate Kinase M2 Inhibitors” (J Med Chem, 2019).
pIC50: −log10 of the molar value. The source made the active and inactive calls. The calls are words filed in the database; no cut-off is given here.

Tests used:
[1] = test system: PC-9; experiment: Effect on basal extracellular acidification rate in human PC9 cells at 0.25 to 1 uM measured after 4 hrs in absence of glucose by seahorse XF96 flux analyser based assay; format: cell-based; settings: pc-9, 4 h
Outline: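 PC-9 cells, 5 × 10^4 per well, seeded 24 h ahead, then treated with DMSO or compound at 0.25, 0.5 or 1 µM for 4 h at 37 °C. Cells held 1 h without CO2 in glycolysis medium. Seahorse glycolysis stress test with serial injections of 10 mM glucose, oligomycin and 50 mM 2-DG; ECAR and OCR recorded together. Six wells per point.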

[2] = molecular target: T1, Pyruvate kinase PKM (Homo sapiens, UniProt P14618); experiment: Inhibition of PKM2 in human PC9 cells assessed as reduction in beta-catenin expression incubated for 24 hrs by Western blot analysis; format: cell-based
Outline: (§1)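 PC-9 cells seeded at 5 × 10^5 cells/mL; after 24 h given 0–1 µM compound or DMSO for 24 h. Lysates run on 10% SDS-PAGE, transferred to nitrocellulose, probed for PKM2, EGFR, p-STAT3, STAT3, p-β-catenin, β-catenin and β-actin with HRP secondaries, ECL detection.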

[3] = molecular target: T1, Pyruvate kinase PKM; experiment: Inhibition of N-(4-(3-(3-(Methylamino)-3-oxopropyl)-5-(4'-(prop-2-yn-1-yloxy)-[1,1'-biphenyl]-4-yl)-1H-pyrazol-1-yl)phenyl)propiolamide binding to PKM2 in human PC9 cells at 1 uM preincubated for 1 hr followed by probe addition and measured after 1 hr using antibody by Western blot analysis; format: cell-based
Outline: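 PC-9 cells pretreated with 1 µM compound or DMSO for 1 h, then alkyne probe added at 0.5, 1 or 2 µM for 1 h at 37 °C. Lysates put through Cu-catalysed click with biotin-azide, streptavidin beads 16 h at 4 °C, washes with 0.5% SDS/PBS, 10% SDS-PAGE and PKM2 Western blot.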

[4] = test system: PC-9; experiment: Antiproliferative activity against human PC9 cells harboring EGFR mutant assessed as reduction in cell viability incubated for 24 hrs by MTT assay; format: functional, cell-based; settings: PC-9, 24 h
Outline: (§2)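 Cells seeded at 3,500 per well in 10% FBS and left overnight, then exposed to test agent or vehicle in 5% FBS for 24 h. MTT added for 1 h, then medium swapped for DMSO and absorbance read at 560 nm. Viability given as percent of vehicle-treated control. Run in triplicate.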

[5] = molecular target: T1, Pyruvate kinase PKM; experiment: Inhibition of PKM2 in human PC9 cells at 0.25 uM using PEP as substrate incubated for 6 hrs by OxiRed probe-based colorimetric analysis; format: cell-based
Outline: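 PC-9 cells seeded at 5 × 10^5 cells/mL, after 24 h given 0.25 µM compound or DMSO for 6 h. Lysate pyruvate kinase activity read with a colorimetric kit measuring H2O2 made from PEP and […] through PK and then pyruvate oxidase. n = 3.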

[6] = test system: PC-3; experiment: Antiproliferative activity against human PC3 cells assessed as reduction in cell viability incubated for 24 hrs by MTT assay; format: functional, cell-based; settings: PC-3, 24 h; outline: as §2
[7] = test system: NCI-H460; experiment: Antiproliferative activity against human H460 cells expressing wild type EGFR assessed as reduction in cell viability incubated for 24 hrs by MTT assay; format: functional, cell-based; settings: NCI-H460, 24 h; outline: as §2
[8] = test system: NCI-H157; experiment: Antiproliferative activity against human NCI-H157 cells assessed as reduction in cell viability incubated for 24 hrs by MTT assay; format: functional, cell-based; settings: NCI-H157, 24 h; outline: as §2
[9] = molecular target: L-lactate dehydrogenase A chain (Homo sapiens) (UniProt P00338); experiment: Binding affinity to LDHA in human PC9 cells incubated for 1 hr by ABPP-SILAC assay; format: cell-based
Outline: (§3)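 PC-9 cells passaged at least six times in SILAC DMEM with 10% dialyzed FBS plus 100 µg/mL light or 13C/15N-labeled Arg/Lys. Heavy cells got ABPP probe (1 µM) and light cells DMSO, 1 h at 37 °C. Cells mixed 1:1, sonicated, spun at 100,000g, protein normalized to 1 mg/mL. Click biotin-azide, streptavidin bead pulldown 16 h at 4 °C, SDS-PAGE, on-bead trypsin digestion, LC-MS/MS.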

[10] = molecular target: T1, Pyruvate kinase PKM; experiment: Inhibition of PKM2 in human PC9 cells assessed as reduction in STAT3 phosphorylation at 0.5 uM incubated for 24 hrs by Western blot analysis; format: cell-based; outline: as §1
[11] = molecular target: Alpha-enolase (Homo sapiens) (UniProt P06733); experiment: Binding affinity to ENOA in human PC9 cells incubated for 1 hr by ABPP-SILAC assay; format: cell-based; outline: as §3
[12] = molecular target: T2, Citrate synthase, mitochondrial (Homo sapiens) (UniProt O75390); experiment: Binding affinity to CS in human PC9 cells incubated for 1 hr by ABPP-SILAC assay; format: cell-based; outline: as §3
T2 sequence (whole entry): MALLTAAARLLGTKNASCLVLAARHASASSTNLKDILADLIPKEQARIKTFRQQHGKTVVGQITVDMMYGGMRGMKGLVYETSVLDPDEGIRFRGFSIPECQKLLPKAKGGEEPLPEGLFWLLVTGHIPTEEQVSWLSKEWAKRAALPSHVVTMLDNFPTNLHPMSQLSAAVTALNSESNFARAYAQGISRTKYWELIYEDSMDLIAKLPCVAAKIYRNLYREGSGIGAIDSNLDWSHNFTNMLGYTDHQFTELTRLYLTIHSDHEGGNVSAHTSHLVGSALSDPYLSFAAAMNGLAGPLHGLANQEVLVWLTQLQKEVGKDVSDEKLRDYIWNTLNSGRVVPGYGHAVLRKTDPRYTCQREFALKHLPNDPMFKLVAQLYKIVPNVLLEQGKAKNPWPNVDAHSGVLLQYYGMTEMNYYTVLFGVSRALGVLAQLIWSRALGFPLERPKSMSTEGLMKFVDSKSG

[13] = test system: NCI-H1650; experiment: Antiproliferative activity against human NCI-H1650 cells harboring EGFR mutant assessed as reduction in cell viability incubated for 24 hrs by MTT assay; format: functional, cell-based; settings: NCI-H1650, 24 h; outline: as §2
[14] = molecular target: T1, Pyruvate kinase PKM; experiment: Inhibition of PKM2 in human PC9 cells assessed as reduction in STAT3 expression incubated for 24 hrs by Western blot analysis; format: cell-based; outline: as §1
[15] = molecular target: T1, Pyruvate kinase PKM; experiment: Inhibition of PKM2 in human PC9 cells assessed as reduction in beta-catenin phosphorylation at 0.5 uM incubated for 24 hrs by Western blot analysis; format: cell-based; outline: as §1

T1 sequence (P14618 2-531 limits assumed): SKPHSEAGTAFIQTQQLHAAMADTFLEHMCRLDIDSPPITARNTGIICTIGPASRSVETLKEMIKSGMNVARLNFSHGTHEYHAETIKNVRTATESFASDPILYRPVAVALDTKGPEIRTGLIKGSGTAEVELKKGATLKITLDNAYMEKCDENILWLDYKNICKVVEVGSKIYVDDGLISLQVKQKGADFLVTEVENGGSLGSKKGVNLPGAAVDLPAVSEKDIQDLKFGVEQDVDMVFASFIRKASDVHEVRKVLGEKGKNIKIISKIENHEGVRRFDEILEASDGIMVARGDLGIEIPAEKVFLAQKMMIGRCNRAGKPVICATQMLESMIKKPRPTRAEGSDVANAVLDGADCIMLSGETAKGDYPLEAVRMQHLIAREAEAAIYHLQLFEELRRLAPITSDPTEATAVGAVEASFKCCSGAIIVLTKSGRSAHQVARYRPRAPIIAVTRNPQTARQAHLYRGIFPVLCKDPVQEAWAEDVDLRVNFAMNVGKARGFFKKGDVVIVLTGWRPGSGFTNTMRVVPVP
Alpha-enolase (Homo sapiens), sequence (P06733 whole entry): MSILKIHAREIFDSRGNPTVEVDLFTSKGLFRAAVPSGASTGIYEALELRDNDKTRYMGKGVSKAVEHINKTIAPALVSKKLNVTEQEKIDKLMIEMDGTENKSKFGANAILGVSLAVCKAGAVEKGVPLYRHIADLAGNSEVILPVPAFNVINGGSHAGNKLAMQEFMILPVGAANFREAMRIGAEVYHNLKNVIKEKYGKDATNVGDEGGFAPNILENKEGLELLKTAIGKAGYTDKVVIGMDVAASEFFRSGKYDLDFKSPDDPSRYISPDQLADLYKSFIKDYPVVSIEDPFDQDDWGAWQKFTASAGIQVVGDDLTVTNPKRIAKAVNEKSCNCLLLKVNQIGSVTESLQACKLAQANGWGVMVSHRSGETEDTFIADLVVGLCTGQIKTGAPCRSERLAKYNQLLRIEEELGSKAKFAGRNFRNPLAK

inhibition [2]: Dose-dependent effect | inhibition [3]: Active | pIC50 [4]: 6.30 | inhibition [5]: Active | pIC50 [6]: 6.22 | pIC50 [7]: 5.82 | pIC50 [8]: < 5.70 | Activity [9]: Active | inhibition [10]: inactive | Activity [11]: Active | Activity [12]: Active | pIC50 [13]: 6.70 | inhibition [14]: Dose-dependent effect | inhibition [15]: inactive
Compound: C#CC(=O)Nc1ccc(-n2nc(CCC(=O)NC)cc2-c2ccc(-c3ccc(C(F)(F)F)cc3)cc2)cc1
Activity [1]: Non-Toxic
